From ChEMBL document CHEMBL3120162, “Sesquiterpenes from Neurolaena lobata and their antiproliferative and anti-inflammatory activities” (J Nat Prod, 2014) come the findings set out here.

Broadly, the IC50 is the concentration needed to halve the response being measured.

Activity calls are given as the source filed them. The calls are words filed in the database; no cut-off is given here.

For assay [1], the system named is HUVEC. The assay can be described thus: Inhibition of TNF-alpha-induced IL-8 secretion in HUVEC expressing TERT treated for 15 mins prior to LPS challenge measured after 6 hrs by ELISA. Type of assay: functional, Homo sapiens. Summed up: (§1)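 Immortalized HUVEC (hTERT) were grown in medium 199 with 20% FBS, glutamine and ECGS/heparin. Compounds were added in medium with 5% FBS (final 30 μM) 15 min before a stimulus: TNF-α 30 ng/mL or LPS 100 ng/mL final. Media were collected after 6 h and IL-8 protein was measured by ELISA with TMB substrate. Sextuplicates, BAY positive control, ANOVA.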
For orientation: An ELISA detects its analyte on a solid surface through an enzyme-linked reagent.

Assay [2] relates to HUVEC. The assay can be described thus: Inhibition of LPS-induced IL-8 secretion in HUVEC expressing TERT treated for 15 mins prior to LPS challenge measured after 6 hrs by ELISA. In kind it is functional, Homo sapiens. Summed up:
as §1

In assay [3] the test system is A-431. Description: Antiproliferative activity against human A431 cells assessed as inhibition of cell proliferation after 72 hrs by MTT assay. Type of assay: functional, cell-based. As to conditions: A-431, 72 h. In outline:
(§2)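 Cells seeded at 5000/well and allowed to attach overnight, then given fresh medium with test agents (from 10 mM DMSO stocks; at most 0.3% DMSO in medium) for 72 h. 5 mg/mL MTT solution was added for 4 h, and formazan was dissolved in DMSO and read at 545 nm. Untreated cells served as negative control and cisplatin as reference. Two plates, ≥5 parallel wells each. IC50 from sigmoidal dose-response fits.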
A general note: Formazan colour is commonly taken as a measure of viable cells.

Assay [4] concerns HUVEC. Description: Inhibition of LPS-induced IL-8 secretion in HUVEC expressing TERT at 30 uM treated for 15 mins prior to LPS challenge measured after 6 hrs by ELISA. To be noted: Homo sapiens. In kind it is functional, cell-based. In outline:
as §1

The test system of assay [5] is HeLa. The assay can be described thus: Antiproliferative activity against human HeLa cells assessed as inhibition of cell proliferation after 72 hrs by MTT assay. In kind it is functional, cell-based. In outline: as §2
The test system of assay [6] is MCF7. Description: Antiproliferative activity against human MCF7 cells assessed as inhibition of cell proliferation after 72 hrs by MTT assay. Type of assay: functional, cell-based. To be noted: MCF7, 72 h. Summed up:
as §2

Assay [7] has as its system HUVEC. The assay can be described thus: Inhibition of TNF-alpha-induced IL-8 secretion in HUVEC expressing TERT at 30 uM treated for 15 mins prior to LPS challenge measured after 6 hrs by ELISA. In kind it is functional, cell-based. As to conditions: Homo sapiens. Summed up: as §1
Assay [8] concerns A2780. Description: Antiproliferative activity against human A2780 cells assessed as inhibition of cell proliferation after 72 hrs by MTT assay. Type of assay: functional, cell-based. As to conditions: A2780, 72 h. Summed up:
as §2

For `Cc1ccc(S(=O)(=O)/C=C/C#N)cc1`, the “inhibition (INH)” value in assay [1] came to 23.7%; in assay [2], 12.7%.

With `C=C1C(=O)O[C@@H]2[C@@H]1[C@H](OC(=O)CC(C)C)C[C@@]1(C)[C@H](O)C[C@H](OC(C)=O)C(=C)[C@H]21` (relative stereo), the IC50 was 5.3 µM in assay [3], > 10 µM in assay [5], > 10 µM in assay [6] and 7.2 µM in assay [8]. Besides, the inhibition result in assay [4] was “Active”. The inhibition entry in assay [7] was “inactive”.

In the case of `C=C1C(=O)O[C@@H]2/C=C(\C)[C@H](O)C[C@H]3O[C@]3(C)C[C@@H](OC(=O)CC(C)C)[C@@H]12` (relative stereo), the IC50 in assay [3] is 7.2 µM; in assay [5] it was > 10 µM; in assay [6], 7.2 µM; in assay [8], 4.7 µM. For the same compound, in assay [4], the inhibition entry is “Active”. Besides, the inhibition result in assay [7] was “inactive”.

In the case of `C=C1C(=O)O[C@@H]2[C@@H](O)[C@@H](C)C3=CC(=O)[C@](C)(O3)[C@H](O)[C@@H](OC(=O)CC(C)C)[C@@H]12` (relative stereo), the IC50 in assay [3], in assay [5], in assay [6] and in assay [8] was > 10 µM in each case. For the same compound, the inhibition entry in assay [4] was “Active”. Further, the inhibition entry in assay [7] is “inactive”.

On to `C=C1C(=O)O[C@@H]2C[C@@]3(C)O[C@H](O[C@H]3CC(=O)C(C)=O)[C@@H](OC(=O)CC(C)C)[C@@H]12` (relative stereo), for which the IC50 in assay [3] is 6.8 µM; in assay [5], > 10 µM; in assay [6], > 10 µM; in assay [8] it was 5.4 µM. In addition, in assay [4], the inhibition entry is “Active”. For the same compound, the inhibition result in assay [7] is “inactive”.

Take `C=C1C(=O)O[C@@H]2C[C@]3(C)O[C@@H](O[C@@H]3CC(=O)C(C)=O)[C@@H](OC(=O)CC(C)C)[C@@H]12` (relative stereo): the IC50 in assay [3] is > 10 µM; in assay [5], > 10 µM; in assay [6], > 10 µM; in assay [8] it was 9.8 µM. Moreover, the inhibition entry in assay [4] was “Active”. For the same compound, the inhibition result in assay [7] is “inactive”.
